“And” between values parts separate entries of the source, which are not always exact repeats. Identical values can stand only once. Like-named read-outs stand apart in the source and are kept apart here.
Tests used:
CYP261C1 (P450-SS9) = target: T1, CYP261C1 (P450-SS9) (Photobacterium profundum, UniProt Q6LGK6); test: absorbance spectral titration; type: binding; details: μM
T1 sequence (Q6LGK6 1-480): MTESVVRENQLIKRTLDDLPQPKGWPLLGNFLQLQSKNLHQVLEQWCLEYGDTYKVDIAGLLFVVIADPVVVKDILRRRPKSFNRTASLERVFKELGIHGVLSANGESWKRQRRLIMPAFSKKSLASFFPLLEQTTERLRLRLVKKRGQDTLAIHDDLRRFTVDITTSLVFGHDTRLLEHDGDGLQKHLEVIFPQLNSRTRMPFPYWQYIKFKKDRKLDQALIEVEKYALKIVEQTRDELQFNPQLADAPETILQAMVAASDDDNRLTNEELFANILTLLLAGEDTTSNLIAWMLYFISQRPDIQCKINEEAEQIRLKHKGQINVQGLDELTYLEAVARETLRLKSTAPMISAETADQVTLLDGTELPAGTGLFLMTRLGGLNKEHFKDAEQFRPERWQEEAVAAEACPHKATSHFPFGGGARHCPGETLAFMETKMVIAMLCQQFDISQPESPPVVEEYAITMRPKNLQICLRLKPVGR
In short: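 Recombinant CYP261C1 expressed in E. coli TOPP3, Ni-NTA purified, then separated into (+) and (−) forms on cation/anion exchange. Fatty-acid titrations tracked by absorbance spectra at 25 °C in 0.1 M Na-Hepes pH 7.4 with 0.5 mM EDTA. Spectral series underwent PCA, with least-squares fitting to high-spin, low-spin and P420 standards. Kd came from the tight-binding (square-root) equation.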

CYP261D1 (P450-PE36) = test: absorbance spectral titration; type: binding, Moritella sp. PE36; details: 0.1 M Na-Hepes pH 7.4, 0.5 mM EDTA, 25 °C, ambient pressure
In short: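 Recombinant His-tagged enzyme was expressed with […] and 0.5 mM IPTG for 48 h at 30 °C, then Ni-NTA purified. (+) and (−) forms were separated on cation-exchange and DEAE resins and dialyzed into Hepes/glycerol/KCl/TCEP. Titration spectra were taken in a stirred, thermostated cell and analysed by PCA/SVD against high-spin, low-spin and P420 standards. Spin-state changes were fitted to the tight-binding (square-root) equation.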

## CCCCC/C=C\C/C=C\C/C=C\C/C=C\CCCC(=O)O [Arachidonic acid]
CYP261C1 (P450-SS9); Arachidonic acid / KD
  Kd: 9.7 µM and 10.4 µM
CYP261D1 (P450-PE36); read-out: Arachidonic acid / KD, (+) conformer
  Kd: 3.1 ± 0.6 µM
CYP261D1 (P450-PE36); read-out: Arachidonic acid / KD, (−) conformer
  Kd: 8.9 ± 2.2 µM

## CCCCCCCCCCCCCC(=O)O [Myristic acid]
CYP261C1 (P450-SS9); Myristic acid / KD
  Kd: 8.1 µM and 3.6 µM
CYP261D1 (P450-PE36); read-out: Myristic acid / KD, (+) conformer
  Kd: 2.4 ± 0.7 µM
CYP261D1 (P450-PE36); read-out: Myristic acid / KD, (−) conformer
  Kd: 3 ± 1 µM
